According to ChEMBL document CHEMBL4052611, “Opportunistic Sampling of Roadkill as an Entry Point to Accessing Natural Products Assembled by Bacteria Associated with Non-anthropoidal Mammalian Microbiomes” (J Nat Prod, 2017):

What was measured:
Candida albicans [1] = experiment: Induction of cell killing in Candida albicans SC5314 up to 100 uM after 48 hrs by XTT assay
Summary of the method: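 Growth assay based on CLSI M27-A3, modified. SC5314 was precultured overnight in BHI at 37 °C, washed in PBS (pH 7.4) and resuspended at 2.5×10^3 cells mL^-1 in RPMI-1640/MOPS (pH 7.0). Compounds came from 2 mM DMSO stocks (DMSO ≤2% v/v final). After 48 h at 37 °C, viability was read by XTT (0.1 mg mL^-1, 1 h) at A492. MIC = lowest concentration giving ≥85% loss of metabolic activity. Triplicate, three occasions.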

Candida albicans [2] = experiment: Antibiofilm activity against Candida albicans SC5314 after 48 hrs by XTT assay; format: functional; settings: SC5314, 48 h
Summary of the method: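 SC5314 grown overnight in BHI at 37 °C, then washed in PBS and resuspended in RPMI-1640 buffered to pH 7.0 with 0.17 M MOPS. Cells at 2.5×10^3 cells mL^-1 were incubated 48 h at 37 °C with compounds (2 mM DMSO stocks; DMSO ≤2% v/v final). Wells were washed twice with PBS and refilled with fresh medium. Biofilm was read by XTT (0.1 mg mL^-1, 1 h, 37 °C) at A492. Triplicate, three separate occasions.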

Structure (SMILES)	Activity (Candida albicans [1])	IC50 (Candida albicans [2])
CCCCCCC[C@@H]1CC(=O)N[C@H](CC(C)C)C(=O)N[C@@H](CO)C(=O)N[C@@H]([C@@H](C)O)C(=O)N[C@H](Cc2ccccc2)C(=O)N[C@@H]([C@@H](C)CC)C(=O)O1	Non-Toxic	7.7 µM
CCCCC[C@@H]1CC(=O)N[C@H](CC(C)C)C(=O)N[C@@H](CO)C(=O)N[C@@H]([C@@H](C)O)C(=O)N[C@H](Cc2ccccc2)C(=O)N[C@@H]([C@@H](C)CC)C(=O)O1	Non-Toxic	13.4 µM
CCCCCCC[C@@H]1CC(=O)N[C@H](CC(C)C)C(=O)N[C@@H](CO)C(=O)N[C@@H]([C@@H](C)O)C(=O)N[C@H](Cc2ccc(O)cc2)C(=O)N[C@@H]([C@@H](C)CC)C(=O)O1	Non-Toxic	29.2 µM
CCCCCCC[C@@H]1CC(=O)N[C@H](CC(C)C)C(=O)N[C@@H](CO)C(=O)N[C@@H]([C@@H](C)O)C(=O)N[C@H](Cc2ccccc2)C(=O)N[C@@H](C(C)C)C(=O)O1	Non-Toxic	59.8 µM
